Reference: ChEMBL document CHEMBL5303300, “EUbOPEN Chemogenomics Library - Multiplex” (2023)
Several values for one entry are separate records, joined by “and”; a condition that tells them apart may be missing. Equal values may be shown once.

Test system: HEK-293T
Test: Multiplex assay against HEK293T
Assay type: toxicity, cell-based
Conditions: human, number of replicates 2
How it was run: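 Values for tubulin, mitochondrial-mass and membrane-permeability phenotypes are per cents of cells with healthy nuclei. These cells were identified by CellPathfinder machine-learning gating of live cells that had been stained at seeding with Hoechst33342, BioTracker Green Microtubule Cytoskeleton Dye, MitoTracker Red and Annexin V Alexa Fluor 680 and imaged on a CQ1 microscope at 37°C and 5% CO2 after compound addition. The gating first set Hoechst high-intensity objects apart from normal cells, then split normal cells into healthy, pyknosed or fragmented nuclei, and pyknosed cells into mitotic or apoptotic.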

[1] = 12 h, 1 µM, compound concentration 1 uM
[2] = 12 h, 10 µM, compound concentration 10 uM
[3] = 24 h, 1 µM, compound concentration 1 uM
[4] = 24 h, 10 µM, compound concentration 10 uM
[5] = 48 h, 1 µM, compound concentration 1 uM
[6] = 48 h, 10 µM, compound concentration 10 uM

Cc1ccc2c(N)c(C(=O)NC3CCc4cc(N5CC6CCC(C5)N6)ccc4C3)sc2n1.O=CO (configuration not stated)
Population Apoptotic (%) [1]: 50% and 60%
Population Fragmented Nuclei (%) [1]: 3% and 5%
Population Healthy Nuclei (%) [1]: 85% and 82%
Population Hoechst High Intensity Objects (%) [1]: 12% and 13%
Population Membrane Permeable-Phenotype (%) [1]: 2% and 1%
Population Mitochondria Different-Phenotype (%) [1]: 57% and 50%
Population Mitotic Cells (%) [1]: 50% and 39%
Population Normal (%) [1]: 87% and 86%
Population Pyknosed Nuclei (%) [1]: 11%
Population Tubulin-Different-Phenotype (%) [1]: 79% and 80%
Total Cell Count [1]: 342 and 430
Population Apoptotic (%) [2]: 77% and 90%
Population Fragmented Nuclei (%) [2]: 7% and 15%
Population Healthy Nuclei (%) [2]: 66% and 63%
Population Hoechst High Intensity Objects (%) [2]: 66% and 71%
Population Membrane Permeable-Phenotype (%) [2]: 15% and 21%
Population Mitochondria Different-Phenotype (%) [2]: 60% and 54%
Population Mitotic Cells (%) [2]: 22% and 9%
Population Normal (%) [2]: 33% and 28%
Population Pyknosed Nuclei (%) [2]: 26% and 21%
Population Tubulin-Different-Phenotype (%) [2]: 68% and 63%
Total Cell Count [2]: 206 and 183
Population Apoptotic (%) [3]: 58% and 60%
Population Fragmented Nuclei (%) [3]: 5% and 3%
Population Healthy Nuclei (%) [3]: 86% and 89%
Population Hoechst High Intensity Objects (%) [3]: 13% and 16%
Population Membrane Permeable-Phenotype (%) [3]: 1% and 2%
Population Mitochondria Different-Phenotype (%) [3]: 60% and 50%
Population Mitotic Cells (%) [3]: 41% and 40%
Population Normal (%) [3]: 86% and 83%
Population Pyknosed Nuclei (%) [3]: 8% and 6%
Population Tubulin-Different-Phenotype (%) [3]: 72% and 71%
Total Cell Count [3]: 413 and 427
Population Apoptotic (%) [4]: 95% and 72%
Population Fragmented Nuclei (%) [4]: 11% and 14%
Population Healthy Nuclei (%) [4]: 59% and 66%
Population Hoechst High Intensity Objects (%) [4]: 67% and 66%
Population Membrane Permeable-Phenotype (%) [4]: 14% and 13%
Population Mitochondria Different-Phenotype (%) [4]: 66% and 63%
Population Normal (%) [4]: 32% and 33%
Population Pyknosed Nuclei (%) [4]: 29% and 19%
Population Tubulin-Different-Phenotype (%) [4]: 61% and 55%
Total Cell Count [4]: 216 and 168
Population Apoptotic (%) [5]: 40% and 66%
Population Fragmented Nuclei (%) [5]: 5%
Population Healthy Nuclei (%) [5]: 88% and 87%
Population Hoechst High Intensity Objects (%) [5]: 8% and 10%
Population Membrane Permeable-Phenotype (%) [5]: 1% and 0%
Population Mitochondria Different-Phenotype (%) [5]: 32% and 41%
Population Mitotic Cells (%) [5]: 59% and 33%
Population Normal (%) [5]: 91% and 89%
Population Pyknosed Nuclei (%) [5]: 5% and 7%
Population Tubulin-Different-Phenotype (%) [5]: 61% and 73%
Total Cell Count [5]: 596 and 593
Population Apoptotic (%) [6]: 77% and 87%
Population Fragmented Nuclei (%) [6]: 9% and 15%
Population Healthy Nuclei (%) [6]: 57% and 60%
Population Hoechst High Intensity Objects (%) [6]: 67%
Population Membrane Permeable-Phenotype (%) [6]: 14% and 10%
Population Mitochondria Different-Phenotype (%) [6]: 63% and 70%
Population Mitotic Cells (%) [6]: 22% and 12%
Population Normal (%) [6]: 32%
Population Pyknosed Nuclei (%) [6]: 32% and 24%
Population Tubulin-Different-Phenotype (%) [6]: 48% and 57%
Total Cell Count [6]: 254 and 203

CCN(CC)C/C=C/C(=O)Nc1cc2c(Nc3ccc(F)c(Cl)c3)ncnc2cc1OCC1CC1
Population Apoptotic (%) [1]: 61% and 46%
Population Fragmented Nuclei (%) [1]: 3% and 4%
Population Healthy Nuclei (%) [1]: 79%
Population Hoechst High Intensity Objects (%) [1]: 4% and 7%
Population Membrane Permeable-Phenotype (%) [1]: 6% and 5%
Population Mitochondria Different-Phenotype (%) [1]: 26% and 30%
Population Mitotic Cells (%) [1]: 38% and 53%
Population Normal (%) [1]: 95% and 92%
Population Pyknosed Nuclei (%) [1]: 17% and 15%
Population Tubulin-Different-Phenotype (%) [1]: 81% and 90%
Total Cell Count [1]: 435 and 525
Population Apoptotic (%) [2]: 81% and 84%
Population Fragmented Nuclei (%) [2]: 1% and 6%
Population Healthy Nuclei (%) [2]: 68% and 69%
Population Hoechst High Intensity Objects (%) [2]: 8% and 6%
Population Membrane Permeable-Phenotype (%) [2]: 4% and 3%
Population Mitochondria Different-Phenotype (%) [2]: 76% and 83%
Population Mitotic Cells (%) [2]: 18% and 15%
Population Normal (%) [2]: 91% and 93%
Population Pyknosed Nuclei (%) [2]: 29% and 23%
Population Tubulin-Different-Phenotype (%) [2]: 84% and 78%
Total Cell Count [2]: 283 and 298
Population Apoptotic (%) [3]: 50%
Population Fragmented Nuclei (%) [3]: 5% and 6%
Population Healthy Nuclei (%) [3]: 81% and 84%
Population Hoechst High Intensity Objects (%) [3]: 6% and 9%
Population Membrane Permeable-Phenotype (%) [3]: 4% and 5%
Population Mitochondria Different-Phenotype (%) [3]: 14% and 19%
Population Mitotic Cells (%) [3]: 50% and 49%
Population Normal (%) [3]: 93% and 90%
Population Pyknosed Nuclei (%) [3]: 12% and 8%
Population Tubulin-Different-Phenotype (%) [3]: 59% and 72%
Total Cell Count [3]: 687 and 743
Population Apoptotic (%) [4]: 84% and 81%
Population Fragmented Nuclei (%) [4]: 2% and 4%
Population Healthy Nuclei (%) [4]: 47% and 45%
Population Hoechst High Intensity Objects (%) [4]: 10%
Population Membrane Permeable-Phenotype (%) [4]: 2% and 1%
Population Mitochondria Different-Phenotype (%) [4]: 92% and 93%
Population Mitotic Cells (%) [4]: 15% and 18%
Population Normal (%) [4]: 89%
Population Pyknosed Nuclei (%) [4]: 49%
Population Tubulin-Different-Phenotype (%) [4]: 88% and 77%
Total Cell Count [4]: 274 and 323
Population Apoptotic (%) [5]: 30%
Population Fragmented Nuclei (%) [5]: 9%
Population Healthy Nuclei (%) [5]: 84%
Population Hoechst High Intensity Objects (%) [5]: 9% and 7%
Population Membrane Permeable-Phenotype (%) [5]: 4% and 6%
Population Mitochondria Different-Phenotype (%) [5]: 5% and 2%
Population Mitotic Cells (%) [5]: 69%
Population Normal (%) [5]: 90% and 92%
Population Pyknosed Nuclei (%) [5]: 5% and 6%
Population Tubulin-Different-Phenotype (%) [5]: 53% and 34%
Total Cell Count [5]: 1264 and 1265
Population Apoptotic (%) [6]: 84% and 87%
Population Fragmented Nuclei (%) [6]: 7% and 11%
Population Healthy Nuclei (%) [6]: 32% and 33%
Population Hoechst High Intensity Objects (%) [6]: 8% and 15%
Population Membrane Permeable-Phenotype (%) [6]: 5% and 2%
Population Mitochondria Different-Phenotype (%) [6]: 87% and 94%
Population Mitotic Cells (%) [6]: 15% and 12%
Population Normal (%) [6]: 91% and 84%
Population Pyknosed Nuclei (%) [6]: 59% and 55%
Population Tubulin-Different-Phenotype (%) [6]: 84% and 80%
Total Cell Count [6]: 396 and 360

CSc1cc2c(cc1C(F)(F)F)N(C(=O)Nc1cccnc1)CC2
Population Apoptotic (%) [1]: 48% and 46%
Population Fragmented Nuclei (%) [1]: 2% and 3%
Population Healthy Nuclei (%) [1]: 87% and 85%
Population Hoechst High Intensity Objects (%) [1]: 4% and 5%
Population Membrane Permeable-Phenotype (%) [1]: 4% and 3%
Population Mitochondria Different-Phenotype (%) [1]: 9% and 18%
Population Mitotic Cells (%) [1]: 51% and 53%
Population Normal (%) [1]: 95% and 94%
Population Pyknosed Nuclei (%) [1]: 10%
Population Tubulin-Different-Phenotype (%) [1]: 41% and 47%
Total Cell Count [1]: 690 and 549
Population Apoptotic (%) [2]: 51% and 43%
Population Fragmented Nuclei (%) [2]: 5% and 2%
Population Healthy Nuclei (%) [2]: 84%
Population Hoechst High Intensity Objects (%) [2]: 5%
Population Membrane Permeable-Phenotype (%) [2]: 3%
Population Mitochondria Different-Phenotype (%) [2]: 5% and 14%
Population Mitotic Cells (%) [2]: 48% and 56%
Population Normal (%) [2]: 94%
Population Pyknosed Nuclei (%) [2]: 9% and 12%
Population Tubulin-Different-Phenotype (%) [2]: 39%
Total Cell Count [2]: 679 and 494
Population Apoptotic (%) [3]: 25% and 42%
Population Fragmented Nuclei (%) [3]: 5% and 4%
Population Healthy Nuclei (%) [3]: 88% and 87%
Population Hoechst High Intensity Objects (%) [3]: 6% and 5%
Population Membrane Permeable-Phenotype (%) [3]: 2%
Population Mitochondria Different-Phenotype (%) [3]: 3% and 6%
Population Mitotic Cells (%) [3]: 74% and 57%
Population Normal (%) [3]: 93% and 94%
Population Pyknosed Nuclei (%) [3]: 5% and 8%
Population Tubulin-Different-Phenotype (%) [3]: 27% and 31%
Total Cell Count [3]: 1189 and 774
Population Apoptotic (%) [4]: 20% and 36%
Population Fragmented Nuclei (%) [4]: 10% and 6%
Population Healthy Nuclei (%) [4]: 85% and 87%
Population Hoechst High Intensity Objects (%) [4]: 5% and 7%
Population Membrane Permeable-Phenotype (%) [4]: 3% and 2%
Population Mitochondria Different-Phenotype (%) [4]: 2% and 5%
Population Mitotic Cells (%) [4]: 79% and 63%
Population Normal (%) [4]: 94% and 92%
Population Pyknosed Nuclei (%) [4]: 4% and 6%
Population Tubulin-Different-Phenotype (%) [4]: 26% and 21%
Total Cell Count [4]: 1164 and 681
Population Apoptotic (%) [5]: 5% and 7%
Population Fragmented Nuclei (%) [5]: 14% and 9%
Population Healthy Nuclei (%) [5]: 83% and 88%
Population Hoechst High Intensity Objects (%) [5]: 9% and 10%
Population Membrane Permeable-Phenotype (%) [5]: 6% and 4%
Population Mitochondria Different-Phenotype (%) [5]: 0%
Population Mitotic Cells (%) [5]: 94% and 92%
Population Normal (%) [5]: 90% and 89%
Population Pyknosed Nuclei (%) [5]: 2%
Population Tubulin-Different-Phenotype (%) [5]: 14% and 17%
Total Cell Count [5]: 2977 and 1800
Population Apoptotic (%) [6]: 5% and 6%
Population Fragmented Nuclei (%) [6]: 20% and 12%
Population Healthy Nuclei (%) [6]: 77% and 84%
Population Hoechst High Intensity Objects (%) [6]: 9% and 7%
Population Membrane Permeable-Phenotype (%) [6]: 7% and 6%
Population Mitochondria Different-Phenotype (%) [6]: 0% and 1%
Population Mitotic Cells (%) [6]: 94% and 93%
Population Normal (%) [6]: 90% and 92%
Population Pyknosed Nuclei (%) [6]: 1% and 2%
Population Tubulin-Different-Phenotype (%) [6]: 11% and 13%
Total Cell Count [6]: 2869 and 1725
